Results as given in ChEMBL document CHEMBL1141288, “Antimalarial and antituberculous poly-O-acylated jatrophane diterpenoids from Pedilanthus tithymaloides” (J Nat Prod, 2007).
Values after ≈ are worked out from the molar mass of the structure shown. Active and inactive are the calls of the source. No cut-off for these calls is given here.

What was measured:
[1] = system: Plasmodium falciparum; assay: Antimalarial activity against Plasmodium falciparum K1 by microculture radioisotope assay; type: functional, organism-based
Method in brief: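 The P. falciparum K1 strain is multidrug-resistant and was kept in continuous culture. In vitro activity was measured by the microculture radioisotope technique.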

[2] = system: Mycobacterium tuberculosis; assay: Antitubercular activity against Mycobacterium tuberculosis H37Ra by alamar blue microplate assay; type: functional
[3] = system: Candida albicans; assay: Antifungal activity against Candida albicans ATCC 90028 by tetrazolium/formazan assay; type: functional, organism-based
[4] = system: Candida albicans; assay: Antifungal activity against Candida albicans ATCC 90028 at 50 ug/mL by tetrazolium/formazan assay; type: functional, organism-based
Method in brief: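 Candida albicans ATCC 90028 tested with a tetrazolium/formazan assay. Compounds were run at 50 µg/mL. Amphotericin B served as the positive control and DMSO as the negative control.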

[5] = system: Plasmodium falciparum; assay: Antimalarial activity against Plasmodium falciparum K1 at 10 ug/mL by microculture radioisotope assay; type: functional, organism-based

Row | SMILES | IC50 [1] [µM] | MIC [2] [µg/mL] | IC50 [3] [µg/mL] | Activity [4] | Activity [5]
1 | CC(=O)O/C1=C(\C)[C@@H](O)[C@H]2[C@@H](OC(=O)c3ccccc3)[C@@H](C)[C@H](O)[C@]2(OC(C)=O)[C@H](OC(C)=O)/C(C)=C/CC(C)(C)[C@@H](OC(C)=O)[C@H]1OC(C)=O | 6 | 100 (≈ 140 µM) |  |  | 
2 | NC[C@H]1O[C@H](O[C@H]2[C@H](O)[C@@H](O[C@H]3O[C@H](CO)[C@@H](O)[C@H](N)[C@H]3O)[C@H](N)C[C@@H]2N)[C@H](O)[C@@H](O)[C@@H]1O [KANAMYCIN] |  | 2.5 (≈ 5.16 µM) |  |  | 
3 | CC(=O)O[C@@H]1/C(C)=C/CC(C)(C)[C@@H](OC(C)=O)[C@@H](OC(C)=O)C(=O)/C(C)=C\[C@H]2[C@@H](OC(=O)c3ccccc3)[C@@H](C)[C@H](OC(C)=O)[C@]12OC(C)=O | 4 | 50 (≈ 71.6 µM) |  |  | 
4 | NNC(=O)c1ccncc1 [ISONIAZID] |  | 0.1 (≈ 0.729 µM) |  |  | 
5 | C[C@@H]1[C@H](O)[C@@H](C)/C=C/C=C/C=C/C=C/C=C/C=C/C=C/[C@H](O[C@@H]2O[C@H](C)[C@@H](O)[C@H](N)[C@@H]2O)C[C@@H]2O[C@](O)(C[C@@H](O)C[C@@H](O)[C@H](O)CC[C@@H](O)C[C@@H](O)CC(=O)O[C@H]1C)C[C@H](O)[C@H]2C(=O)O (stereo in doubt) [AMPHOTERICIN B] |  |  | 0.068 (≈ 0.0736 µM) |  | 
6 | CC(=O)O[C@H]1C[C@@H](O)/C(C)=C\[C@H]2[C@@H](OC(=O)c3ccccc3)[C@@H](C)[C@H](O)[C@]2(OC(C)=O)[C@H](O)[C@@](C)(O)/C=C/C1(C)C |  | 100 (≈ 174 µM) |  | inactive | inactive
7 | CC(=O)O/C1=C(\C)[C@@H](O)[C@H]2[C@@H](OC(=O)c3ccccc3)[C@@H](C)[C@H](OC(C)=O)[C@]2(OC(C)=O)[C@H](OC(C)=O)/C(C)=C/CC(C)(C)[C@@H](OC(C)=O)[C@H]1OC(C)=O | 5.8 | 50 (≈ 65.9 µM) |  | inactive | 
8 | CC(=O)O[C@H]1C[C@@H](OC(=O)c2ccccc2)/C(C)=C\[C@H]2[C@@H](OC(=O)c3ccccc3)[C@@H](C)[C@H](O)[C@]2(OC(C)=O)[C@H](O)[C@@](C)(O)/C=C/C1(C)C | 5.9 | 12.5 (≈ 18.4 µM) |  | inactive | 
9 | C[C@H]1[C@@H](O)O[C@@H]2O[C@@]3(C)CC[C@H]4[C@H](C)CC[C@@H]1[C@@]24OO3 [ARTENIMOL] | 0.0036 |  |  |  | 
